Laboratory results taken from ChEMBL document CHEMBL5058577, “EUbOPEN Chemogenomics Library 2 (Multiplex)” (2022).
Several values for one entry are separate records, joined by “and”; a condition that tells them apart may be missing. Equal entries are not always repeated.

Legend:
Type in all cases: toxicity, cell-based
Fibroblast = test: Multiplex assay against human fibroblast; details: 10 µM, compound concentration 10 uM
How it was run: (§1)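 Live cells were stained at seeding with Hoechst33342, BioTracker Green Microtubule Cytoskeleton Dye, MitoTracker Red and Annexin V Alexa Fluor 680. Following compound addition, they were imaged on a CQ1 microscope at 37°C and 5% CO2 and gated by CellPathfinder machine learning into Hoechst high-intensity objects or normal cells, with normal cells split into healthy, pyknosed or fragmented nuclei and pyknosed cells into mitotic or apoptotic. Tubulin, mitochondrial-mass and membrane-permeability phenotypes are per cents of healthy-nucleus cells.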

HEK-293T = test: Multiplex assay against HEK293T; details: human, 10 µM, compound concentration 10 uM; how it was run: as §1
U2OS = test: Multiplex assay against U2OS; details: human, 10 µM, compound concentration 10 uM; how it was run: as §1

CCC(=O)N1CCN(c2ccc(-n3c(=O)ccc4cnc5ccc(-c6cnc7ccccc7c6)cc5c43)cc2C(F)(F)F)CC1 [TORIN1]
Population Healthy Nuclei (%) (Fibroblast; 12 h, replicate 1): 60% and 61% | Population Mitotic Cells (%) (Fibroblast; 12 h, replicate 1): 72% and 76% | Population Normal (%) (Fibroblast; 12 h, replicate 1): 94% and 95% | Population Tubulin-Different-Phenotype (%) (Fibroblast; 12 h, replicate 1): 62% and 53% | Total Cell Count (Fibroblast; 12 h, replicate 1): 155 and 135 | Population Healthy Nuclei (%) (Fibroblast; 12 h, replicate 2): 44% | Population Mitotic Cells (%) (Fibroblast; 12 h, replicate 2): 65% and 66% | Population Normal (%) (Fibroblast; 12 h, replicate 2): 90% | Population Tubulin-Different-Phenotype (%) (Fibroblast; 12 h, replicate 2): 64% | Total Cell Count (Fibroblast; 12 h, replicate 2): 131 and 150 | Population Healthy Nuclei (%) (Fibroblast; 24 h, replicate 1): 64% | Population Mitotic Cells (%) (Fibroblast; 24 h, replicate 1): 66% and 50% | Population Normal (%) (Fibroblast; 24 h, replicate 1): 96% and 94% | Population Tubulin-Different-Phenotype (%) (Fibroblast; 24 h, replicate 1): 62% and 48% | Total Cell Count (Fibroblast; 24 h, replicate 1): 137 and 135 | Population Healthy Nuclei (%) (Fibroblast; 24 h, replicate 2): 57% and 45% | Population Mitotic Cells (%) (Fibroblast; 24 h, replicate 2): 56% and 77% | Population Normal (%) (Fibroblast; 24 h, replicate 2): 93% and 95% | Population Tubulin-Different-Phenotype (%) (Fibroblast; 24 h, replicate 2): 59% and 60% | Total Cell Count (Fibroblast; 24 h, replicate 2): 128 and 150 | Population Healthy Nuclei (%) (Fibroblast; 48 h, replicate 1): 72% and 71% | Population Mitotic Cells (%) (Fibroblast; 48 h, replicate 1): 50% | Population Normal (%) (Fibroblast; 48 h, replicate 1): 96% and 97% | Population Tubulin-Different-Phenotype (%) (Fibroblast; 48 h, replicate 1): 67% and 54% | Total Cell Count (Fibroblast; 48 h, replicate 1): 127 and 124 | Population Healthy Nuclei (%) (Fibroblast; 48 h, replicate 2): 62% and 46% | Population Mitotic Cells (%) (Fibroblast; 48 h, replicate 2): 46% | Population Normal (%) (Fibroblast; 48 h, replicate 2): 95% and 98% | Population Tubulin-Different-Phenotype (%) (Fibroblast; 48 h, replicate 2): 61% and 77% | Total Cell Count (Fibroblast; 48 h, replicate 2): 136 and 147 | Population Apoptotic (%) (HEK-293T; 12 h, replicate 1): 71% and 67% | Population Healthy Nuclei (%) (HEK-293T; 12 h, replicate 1): 76% and 71% | Population Membrane Permeable-Phenotype (%) (HEK-293T; 12 h, replicate 1): 0% | Population Mitochondria Different-Phenotype (%) (HEK-293T; 12 h, replicate 1): 78% and 76% | Population Normal (%) (HEK-293T; 12 h, replicate 1): 88% | Population Tubulin-Different-Phenotype (%) (HEK-293T; 12 h, replicate 1): 40% | Total Cell Count (HEK-293T; 12 h, replicate 1): 373 and 299 | Population Apoptotic (%) (HEK-293T; 12 h, replicate 2): 51% and 57% | Population Healthy Nuclei (%) (HEK-293T; 12 h, replicate 2): 79% | Population Mitochondria Different-Phenotype (%) (HEK-293T; 12 h, replicate 2): 87% | Population Mitotic Cells (%) (HEK-293T; 12 h, replicate 2): 48% and 42% | Population Normal (%) (HEK-293T; 12 h, replicate 2): 92% | Population Tubulin-Different-Phenotype (%) (HEK-293T; 12 h, replicate 2): 37% | Total Cell Count (HEK-293T; 12 h, replicate 2): 266 and 321 | Population Apoptotic (%) (HEK-293T; 24 h, replicate 1): 45% | Population Healthy Nuclei (%) (HEK-293T; 24 h, replicate 1): 75% and 74% | Population Membrane Permeable-Phenotype (%) (HEK-293T; 24 h, replicate 1): 0% | Population Mitochondria Different-Phenotype (%) (HEK-293T; 24 h, replicate 1): 75% and 81% | Population Mitotic Cells (%) (HEK-293T; 24 h, replicate 1): 46% and 54% | Population Normal (%) (HEK-293T; 24 h, replicate 1): 86% and 90% | Population Tubulin-Different-Phenotype (%) (HEK-293T; 24 h, replicate 1): 43% and 44% | Total Cell Count (HEK-293T; 24 h, replicate 1): 337 and 289 | Population Apoptotic (%) (HEK-293T; 24 h, replicate 2): 44% and 58% | Population Mitochondria Different-Phenotype (%) (HEK-293T; 24 h, replicate 2): 82% and 86% | Population Mitotic Cells (%) (HEK-293T; 24 h, replicate 2): 55% and 41% | Population Normal (%) (HEK-293T; 24 h, replicate 2): 77% and 71% | Population Tubulin-Different-Phenotype (%) (HEK-293T; 24 h, replicate 2): 33% and 57% | Total Cell Count (HEK-293T; 24 h, replicate 2): 225 and 283 | Population Apoptotic (%) (HEK-293T; 48 h, replicate 1): 56% and 69% | Population Healthy Nuclei (%) (HEK-293T; 48 h, replicate 1): 70% and 72% | Population Membrane Permeable-Phenotype (%) (HEK-293T; 48 h, replicate 1): 0% | Population Mitochondria Different-Phenotype (%) (HEK-293T; 48 h, replicate 1): 77% and 75% | Population Mitotic Cells (%) (HEK-293T; 48 h, replicate 1): 43% | Population Normal (%) (HEK-293T; 48 h, replicate 1): 73% and 80% | Population Tubulin-Different-Phenotype (%) (HEK-293T; 48 h, replicate 1): 47% and 35% | Total Cell Count (HEK-293T; 48 h, replicate 1): 292 and 275 | Population Apoptotic (%) (HEK-293T; 48 h, replicate 2): 68% and 58% | Population Healthy Nuclei (%) (HEK-293T; 48 h, replicate 2): 56% | Population Membrane Permeable-Phenotype (%) (HEK-293T; 48 h, replicate 2): 1% | Population Mitochondria Different-Phenotype (%) (HEK-293T; 48 h, replicate 2): 80% and 82% | Population Mitotic Cells (%) (HEK-293T; 48 h, replicate 2): 41% | Population Normal (%) (HEK-293T; 48 h, replicate 2): 38% and 36% | Population Tubulin-Different-Phenotype (%) (HEK-293T; 48 h, replicate 2): 37% and 58% | Total Cell Count (HEK-293T; 48 h, replicate 2): 235 and 234 | Population Apoptotic (%) (U2OS; 12 h, replicate 1): 68% and 85% | Population Healthy Nuclei (%) (U2OS; 12 h, replicate 1): 55% | Population Normal (%) (U2OS; 12 h, replicate 1): 98% and 96% | Total Cell Count (U2OS; 12 h, replicate 1): 288 and 258 | Population Apoptotic (%) (U2OS; 12 h, replicate 2): 76% and 92% | Population Healthy Nuclei (%) (U2OS; 12 h, replicate 2): 71% and 61% | Total Cell Count (U2OS; 12 h, replicate 2): 109 and 101 | Population Apoptotic (%) (U2OS; 24 h, replicate 1): 77% and 84% | Population Healthy Nuclei (%) (U2OS; 24 h, replicate 1): 54% and 55% | Population Normal (%) (U2OS; 24 h, replicate 1): 98% and 96% | Total Cell Count (U2OS; 24 h, replicate 1): 287 and 256 | Population Apoptotic (%) (U2OS; 24 h, replicate 2): 73% and 83% | Population Healthy Nuclei (%) (U2OS; 24 h, replicate 2): 72% | Population Normal (%) (U2OS; 24 h, replicate 2): 97% | Total Cell Count (U2OS; 24 h, replicate 2): 115 and 106 | Population Apoptotic (%) (U2OS; 48 h, replicate 1): 78% and 72% | Population Healthy Nuclei (%) (U2OS; 48 h, replicate 1): 44% and 39% | Population Normal (%) (U2OS; 48 h, replicate 1): 93% and 97% | Total Cell Count (U2OS; 48 h, replicate 1): 300 and 270 | Population Apoptotic (%) (U2OS; 48 h, replicate 2): 82% and 81% | Total Cell Count (U2OS; 48 h, replicate 2): 147 and 123
